In brackets after ≈: the same amount, converted by molar mass.
Experiments:
Format in all cases: functional
Candida albicans = test: Antimicrobial activity against Candida albicans after 24 hrs by broth microdilution method
Bacillus subtilis = test: Antimicrobial activity against Bacillus subtilis after 24 hrs by broth microdilution method
Summary of the method: (§1)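 MICs determined by two-fold broth microdilution following CLSI guidelines (M100-S22), with compound concentrations of […] in the well. Every well except the blank was inoculated with the test bacterium and incubated at 37 °C for 24 h. MIC was taken as the lowest concentration with no visible growth.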

Acinetobacter baumannii = test: Antimicrobial activity against Acinetobacter baumannii after 24 hrs by broth microdilution method; summary of the method: as §1
Escherichia coli = test: Antimicrobial activity against Escherichia coli after 24 hrs by broth microdilution method; summary of the method: as §1
Staphylococcus aureus = test: Antimicrobial activity against Staphylococcus aureus after 24 hrs by broth microdilution method; summary of the method: as §1
[1] = test system: Stenotrophomonas maltophilia; test: Antimicrobial activity against Stenotrophomonas maltophilia after 24 hrs by broth microdilution method; summary of the method: as §1

SMILES: c1ccc2c(c1)c(N1CCNCC1)nn1cnnc21
- MIC (Candida albicans): > 128 µg/mL
- MIC (Bacillus subtilis): > 128 µg/mL
- MIC (Acinetobacter baumannii): > 128 µg/mL
- MIC (Escherichia coli): > 128 µg/mL
- MIC (Staphylococcus aureus): > 128 µg/mL
- MIC [1]: > 128 µg/mL

SMILES: COc1ccc(Nc2nn3cnnc3c3ccccc23)cc1
- MIC (Candida albicans): > 128 µg/mL
- MIC (Bacillus subtilis): > 128 µg/mL
- MIC (Acinetobacter baumannii): > 128 µg/mL
- MIC (Escherichia coli): > 128 µg/mL
- MIC (Staphylococcus aureus): 128 µg/mL (≈ 439 µM)
- MIC [1]: > 128 µg/mL

SMILES: Cc1ccc(Nc2nn3c(-c4ccccc4)nnc3c3ccccc23)cc1
- MIC (Candida albicans): > 128 µg/mL
- MIC (Bacillus subtilis): > 128 µg/mL
- MIC (Acinetobacter baumannii): > 128 µg/mL
- MIC (Escherichia coli): > 128 µg/mL
- MIC (Staphylococcus aureus): 32 µg/mL (≈ 91.1 µM)
- MIC [1]: > 128 µg/mL

SMILES: Cc1nnc2c3ccccc3c(Nc3ccccc3Cl)nn12
- MIC (Candida albicans): > 128 µg/mL
- MIC (Bacillus subtilis): > 128 µg/mL
- MIC (Acinetobacter baumannii): > 128 µg/mL
- MIC (Escherichia coli): > 128 µg/mL
- MIC (Staphylococcus aureus): 32 µg/mL (≈ 103 µM)
- MIC [1]: > 128 µg/mL

SMILES: Fc1ccc(Nc2nn3cnnc3c3ccccc23)cc1
- MIC (Candida albicans): > 128 µg/mL
- MIC (Bacillus subtilis): > 128 µg/mL
- MIC (Acinetobacter baumannii): > 128 µg/mL
- MIC (Escherichia coli): > 128 µg/mL
- MIC (Staphylococcus aureus): 64 µg/mL (≈ 229 µM)
- MIC [1]: > 128 µg/mL

SMILES: Cc1nnc2c3ccccc3c(N3CC(C)CC(C)C3)nn12 (stereo not drawn)
- MIC (Candida albicans): > 128 µg/mL
- MIC (Bacillus subtilis): 64 µg/mL (≈ 217 µM)
- MIC (Acinetobacter baumannii): > 128 µg/mL
- MIC (Escherichia coli): > 128 µg/mL
- MIC (Staphylococcus aureus): 32 µg/mL (≈ 108 µM)
- MIC [1]: > 128 µg/mL

SMILES: COc1ccc(Nc2nn3c(C)nnc3c3ccccc23)cc1
- MIC (Candida albicans): > 128 µg/mL
- MIC (Bacillus subtilis): > 128 µg/mL
- MIC (Acinetobacter baumannii): > 128 µg/mL
- MIC (Escherichia coli): > 128 µg/mL
- MIC (Staphylococcus aureus): 16 µg/mL (≈ 52.4 µM)
- MIC [1]: > 128 µg/mL

SMILES: Fc1ccc(Nc2nn3c(-c4ccccc4)nnc3c3ccccc23)cc1
- MIC (Candida albicans): > 128 µg/mL
- MIC (Bacillus subtilis): > 128 µg/mL
- MIC (Acinetobacter baumannii): > 128 µg/mL
- MIC (Escherichia coli): > 128 µg/mL
- MIC (Staphylococcus aureus): 16 µg/mL (≈ 45 µM)
- MIC [1]: > 128 µg/mL

SMILES: Clc1ccc(Nc2nn3cnnc3c3ccccc23)cc1
- MIC (Candida albicans): > 128 µg/mL
- MIC (Bacillus subtilis): > 128 µg/mL
- MIC (Acinetobacter baumannii): > 128 µg/mL
- MIC (Escherichia coli): > 128 µg/mL
- MIC (Staphylococcus aureus): 32 µg/mL (≈ 108 µM)
- MIC [1]: > 128 µg/mL

SMILES: c1ccc(-c2nnc3c4ccccc4c(N4CCNCC4)nn23)cc1
- MIC (Candida albicans): 32 µg/mL (≈ 96.9 µM)
- MIC (Bacillus subtilis): 64 µg/mL (≈ 194 µM)
- MIC (Acinetobacter baumannii): 64 µg/mL (≈ 194 µM)
- MIC (Escherichia coli): 128 µg/mL (≈ 387 µM)
- MIC (Staphylococcus aureus): 32 µg/mL (≈ 96.9 µM)
- MIC [1]: 32 µg/mL (≈ 96.9 µM)

SMILES: Cc1ccc(Nc2nn3cnnc3c3ccccc23)cc1
- MIC (Candida albicans): > 128 µg/mL
- MIC (Bacillus subtilis): > 128 µg/mL
- MIC (Acinetobacter baumannii): > 128 µg/mL
- MIC (Escherichia coli): > 128 µg/mL
- MIC (Staphylococcus aureus): 32 µg/mL (≈ 116 µM)
- MIC [1]: > 128 µg/mL

SMILES: C[C@H]1COc2c(N3CCN(C)CC3)c(F)cc3c(=O)c(C(=O)O)cn1c23.C[C@H]1COc2c(N3CCN(C)CC3)c(F)cc3c(=O)c(C(=O)O)cn1c23.O [LEVOFLOXACIN]
- MIC (Bacillus subtilis): 1 µg/mL
- MIC (Acinetobacter baumannii): 0.25 µg/mL
- MIC (Escherichia coli): 0.25 µg/mL
- MIC (Staphylococcus aureus): 0.5 µg/mL
- MIC [1]: 0.5 µg/mL

SMILES: OC(Cn1cncn1)(Cn1cncn1)c1ccc(F)cc1F [FLUCONAZOLE]
- MIC (Candida albicans): 1 µg/mL (≈ 3.27 µM)

SMILES: Cc1ccc(Nc2nn3c(C)nnc3c3ccccc23)cc1
- MIC (Candida albicans): > 128 µg/mL
- MIC (Bacillus subtilis): > 128 µg/mL
- MIC (Acinetobacter baumannii): > 128 µg/mL
- MIC (Escherichia coli): > 128 µg/mL
- MIC (Staphylococcus aureus): 64 µg/mL (≈ 221 µM)
- MIC [1]: > 128 µg/mL
